Published values from different studies.
Compare with care: the assays were run in different laboratories.
Effect on: cell growth or viability

`CC(=O)O[C@H]1C(=O)[C@@]2(C)[C@H]([C@H](OC(=O)c3ccccc3)[C@]3(O)C[C@H](OC(=O)[C@H](O)[C@@H](NC(=O)c4ccccc4)c4ccccc4)C(C)=C1C3(C)C)[C@]1(OC(C)=O)CO[C@@H]1C[C@@H]2O` has an IC50 of 4 nM (BXPC-3; fluorescence; 72 h).
`CCN1CCN(c2ccc(Nc3cc(N(C)C(=O)Nc4c(Cl)c(OC)cc(OC)c4Cl)ncn3)cc2)CC1` gave an IC50 of 52.5 nM (MFE-296; ATP luminescence; 96 h).
With `Cc1cnc(NC2CCOCC2)nc1-n1cnc(C(=O)NC(CN)c2cc(F)cc(Cl)c2)c1` (centres unmarked) the IC50 was 300 nM (U-2973; MTS).
`CNc1ncc2cc(-c3ccc(-c4cccc(C)n4)cc3Cl)c(=O)n(C[C@H]3OC[C@H](N)CO3)c2n1` has an IC50 of 20300 nM (BXPC-3; MTT; 24 h).
`CCN(CC)CCCC(C)Nc1cnc(C(=O)Nc2cc(F)cc3cccnc23)cn1` (centres unmarked) has an IC50 of 7300 nM (BXPC-3; MTT).
`CCn1c(=O)c(-c2ccc(-c3cncs3)cc2Cl)cc2cnc(Nc3ccc(N4CCN(C)CC4)cc3)nc21` gave an IC50 of 3030 nM (BXPC-3; MTT; 24 h).
The IC50 of `COc1cc(Nc2nccc(-c3cnn4nc(OC)ccc34)n2)cc(C(F)(F)F)c1` is reported as 530 nM (DLD-1; ATP luminescence).
The IC50 of `Cc1nc(Nc2ncc(C(=O)Nc3c(C)cccc3Cl)s2)cc(N2CCN(CCO)CC2)n1` is reported as 46 nM (BXPC-3; MTT).
The IC50 of `CC(C)n1ncnc1-c1cn2c(n1)-c1ccc(O[C@@H](C)C(N)=O)cc1OCC2` is reported as 21 nM (SW48; ATP luminescence; 96 h).
`CC[C@]1(O)C[C@H]2CN(CCc3c([nH]c4ccccc34)[C@@](C(=O)OC)(c3cc4c(cc3OC)N(C=O)[C@H]3[C@@](O)(C(=O)OC)[C@H](OC(C)=O)[C@]5(CC)C=CCN6CC[C@]43[C@@H]65)C2)C1` has an IC50 of 2 nM (BXPC-3; fluorescence; 72 h).
`CCN1C(=O)N(c2c(F)c(OC)cc(OC)c2F)Cc2cnc3[nH]c(CN4CCOCC4)cc3c21` has an IC50 of 56 nM (MFE-296; ATP luminescence; 96 h).
`CN(C)C/C=C/C(=O)Nc1cc2c(Nc3ccc(F)c(Cl)c3)ncnc2cc1O[C@H]1CCOC1` has an IC50 of 4300 nM (SW620/AD300; MTT; 72 h).
For `CC(C)C[C@H](NC(=O)[C@H](Cc1ccccc1)NC(=O)c1cnccn1)B(O)O`, the IC50 was 13 nM (SK-N-FI; ATP luminescence).
`C[C@H]1[C@H](C)CC[C@]2(C(=O)O)CC[C@]3(C)C(=CC[C@@H]4[C@@]5(C)CC[C@H](O)C(C)(C)[C@@H]5CC[C@]43C)[C@H]12` has an IC50 of 13000 nM (DLD-1; 48 h).
